Laboratory results published in ChEMBL document CHEMBL1142588, “Communesins G and H, new alkaloids from the psychrotolerant fungus Penicillium rivulum” (J Nat Prod, 2005).
Calls of active or inactive are those of the source. The calls are words filed in the database; no cut-off is given here.

How the values were obtained:
[1] = Cytotoxicity against african green monkey BS-C-1 cells; format: cell-based; details: chlorocebus aethiops, bsc-1
In short: (§1)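 BSC-1 African green monkey kidney cells infected with Herpes simplex type 1 virus (ATCC VR 733); scored for inhibition of virus and for alteration of the host cells.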

Escherichia coli = assay: Antibacterial activity against Escherichia coli assessed as inhibition zone at 1 mg/mL by paper disk assay; format: functional, organism-based
In short: (§2)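 Paper disk diffusion; 30 μL of a 1 mg/mL compound solution applied per disk; read-out as zone of inhibition. Panel run in parallel: bacteria E. coli, B. subtilis, P. aeruginosa; fungi C. albicans, T. mentagrophytes, A. resinae.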

Bacillus subtilis = assay: Antibacterial activity against Bacillus subtilis assessed as inhibition zone at 1 mg/mL by paper disk assay; format: functional, organism-based; in short: as §2
Pseudomonas aeruginosa = assay: Antibacterial activity against Pseudomonas aeruginosa assessed as inhibition zone at 1 mg/mL by paper disk assay; format: functional, organism-based; in short: as §2
Candida albicans = assay: Antifungal activity against Candida albicans assessed as inhibition zone at 1 mg/mL by paper disk assay; format: functional, organism-based; in short: as §2
[2] = tested on: Trichophyton mentagrophytes; assay: Antifungal activity against Trichophyton mentagrophytes assessed as inhibition zone at 1 mg/mL by paper disk assay; format: functional, organism-based; in short: as §2
Amorphotheca resinae = assay: Antifungal activity against Amorphotheca resinae assessed as inhibition zone at 1 mg/mL by paper disk assay; format: functional, organism-based; in short: as §2
Human alphaherpesvirus 1 = assay: Antiviral activity against herpes simplex virus type 1 ATCC VR 733 infected in african green monkey BS-C-1 cells; format: functional, organism-based; in short: as §1
Poliovirus 1 = assay: Antiviral activity against Poliovirus type 1 infected in african green monkey BS-C-1 cells; format: functional, organism-based
In short: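 Poliovirus type 1 (Pfizer vaccine strain) infecting African green monkey kidney BSC-1 cells; scored for inhibition of the virus and for alteration of the host cells.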

P388 = assay: Cytotoxicity against mouse P388 cells; format: functional; details: read-out: ID50 (the source's name)

Structure (SMILES) | Activity [1] | Activity (Escherichia coli) | Activity (Bacillus subtilis) | Activity (Pseudomonas aeruginosa) | Activity (Candida albicans) | Activity [2] | Activity (Amorphotheca resinae) | Activity (Human alphaherpesvirus 1) | Activity (Poliovirus 1) | IC50 (P388) [µg/mL]
CCC(=O)N1CC[C@]23c4ccccc4N[C@H]4N(C)c5cccc6c5[C@]42CCN([C@H]6[C@@H]2OC2(C)C)[C@H]13 [COMMUNESIN G] | Non-toxic | inactive | inactive | inactive | inactive | inactive | inactive | inactive | inactive | > 12.5
CCCC(=O)N1CC[C@]23c4ccccc4N[C@H]4N(C)c5cccc6c5[C@]42CCN([C@H]6[C@@H]2OC2(C)C)[C@H]13 [COMMUNESIN H] | Non-toxic | inactive | inactive | inactive | inactive | inactive | inactive | inactive | inactive | > 12.5
